The species named for one experiment is Homo sapiens. Briefly: Competitive inhibition of the contraction of the human umbilical vein induced by the potent B1 receptor agonist [des-Arg10]-kallidin. It is filed as functional. To be noted: read-out: pA2 (converted). Summed up: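 Human umbilical vein rings (3-4 mm) incubated overnight at 37 °C in Krebs (B1 induction), then set in organ baths at 37 °C, 95% O2/5% CO2, stretched to 1 g. Antagonist or vehicle 15 min before [des-Arg10]-kallidin concentration-response curve (one per ring), expressed as % of 1 µM U46619 maximal contraction.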

Another experiment deals with T1, B1 bradykinin receptor (Homo sapiens, UniProt P46663).
T1 sequence (P46663 whole entry): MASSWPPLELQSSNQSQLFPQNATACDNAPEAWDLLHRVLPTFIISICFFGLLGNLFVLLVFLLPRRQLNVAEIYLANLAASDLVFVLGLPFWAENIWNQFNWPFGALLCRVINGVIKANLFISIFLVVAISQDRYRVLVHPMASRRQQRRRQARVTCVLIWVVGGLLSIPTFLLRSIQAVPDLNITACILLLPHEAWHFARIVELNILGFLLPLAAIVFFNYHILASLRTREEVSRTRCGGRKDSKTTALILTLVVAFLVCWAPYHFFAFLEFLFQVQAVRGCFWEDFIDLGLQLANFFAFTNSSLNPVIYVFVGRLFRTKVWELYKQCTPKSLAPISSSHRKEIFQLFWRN
Briefly: Binding affinity towards human cloned B1 receptor was determined using [3H][des-Arg10-Leu9]-kallidin as radioligand.

For a further experiment, the target named is T2, B2 bradykinin receptor (Homo sapiens, UniProt P30411).
T2 sequence (P30411 whole entry): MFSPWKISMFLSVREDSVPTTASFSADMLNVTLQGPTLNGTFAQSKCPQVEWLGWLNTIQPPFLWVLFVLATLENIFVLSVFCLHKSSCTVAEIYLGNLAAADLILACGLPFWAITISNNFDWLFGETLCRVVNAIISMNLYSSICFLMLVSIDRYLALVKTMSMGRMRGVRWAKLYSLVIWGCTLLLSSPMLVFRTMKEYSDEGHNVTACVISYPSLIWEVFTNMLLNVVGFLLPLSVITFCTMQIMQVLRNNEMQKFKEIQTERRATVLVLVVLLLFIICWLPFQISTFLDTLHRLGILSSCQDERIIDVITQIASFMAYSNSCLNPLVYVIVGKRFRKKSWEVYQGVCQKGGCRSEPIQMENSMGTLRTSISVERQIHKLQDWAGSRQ
Briefly: Binding affinity towards human cloned B2 receptor was determined using [3H]BK as radioligand.

The target in experiment [1] is T3, B2 bradykinin receptor (Homo sapiens) (UniProt P30411).
T3 sequence (whole entry): T2 sequence (P30411 whole entry)
Briefly: Binding affinity towards human cloned B2 receptor was determined using [3H]BK as radioligand; Inactive.

The target of experiment [2] is T4, B1 bradykinin receptor (Homo sapiens) (UniProt P46663).
T4 sequence (whole entry): T1 sequence (P46663 whole entry)
Briefly: Binding affinity towards human cloned B1 receptor was determined using [3H][des-Arg10-Leu9]-kallidin as radioligand; No significant affinity at 10 uM.

Experiment [3] addresses T4, B1 bradykinin receptor (Homo sapiens). Briefly: Binding affinity towards human cloned B1 receptor was determined using [3H][des-Arg10-Leu9]-kallidin as radioligand; No significant affinity at 10E-5 M.
The species named for a further experiment is Rattus norvegicus. The experiment in a line: Compound was tested for antagonist activity on rat ileum longitudinal smooth muscle. It is filed as functional. To be noted: read-out: pA2 (converted).

The source made the active and inactive calls. The calls are words filed in the database; no cut-off is given here. Square brackets hold non-standard residues; d marks the D form. Peptide text beside a SMILES is read from it. ξ: configuration not given here. Oic(3aξ,7aξ) = O=C(O)[C@@H]1CC2CCCCC2N1; Tic = O=C(O)[C@@H]1Cc2ccccc2CN1; Aun = NCCCCCCCCCCC(=O)O

In the case of `NCCCC[C@H](N)C(=O)N[C@@H](CCCN=C(N)N)C(=O)N1CCC2(CC1)C(=O)N(CC(=O)N[C@@H](CO)C(=O)N[C@@H]1CSc3ccccc3N(CC(=O)O)C1=O)CN2CCc1ccccc1`, the Kb in the experiment listed under Homo sapiens was 794 nM. Further, the figures for the Ki on B1 bradykinin receptor and at B2 bradykinin receptor were 24.1 nM and 11900 nM, respectively.
Regarding `N=C(N)NCCCCC(=O)NC(CCCNC(=N)N)C(=O)N1CCC2(CC1)C(=O)N(CC(=O)NC(CO)C(=O)N[C@@H]1CSc3ccccc3N(CC(=O)O)C1=O)CN2CCc1ccccc1` (stereo partly specified), the NA entry in experiment [1] was “inactive”. For the same compound, in experiment [2], the NS result was “inactive”.
`NCCCC[C@H](N)C(=O)N[C@@H](CCCN=C(N)N)C(=O)N1CCC2(CC1)C(=O)N(CC(=O)N[C@@H](CO)C(=O)N[C@@H]1CSc3ccccc3N(CC(=O)O)C1=O)CN2CCC1Cc2ccccc2C1`: in experiment [1], the NA result is “inactive”. For the same compound, in experiment [3], the NS result is “inactive”.
With `NCCCC[C@H](N)C(=O)N[C@@H](CCCN=C(N)N)C(=O)N1CCC2(CC1)C(=O)N(CC(=O)N[C@@H](CO)C(=O)N[C@@H]1CSc3ccccc3N(CC(=O)O)C1=O)CN2c1ccccc1`, in experiment [1], the NA entry is “inactive”. In addition, the NS result in experiment [3] is “inactive”.
`C[C@H](NC(=O)CN1CN(CCc2ccccc2)C2(CCN(C(=O)[C@H](CCCN=C(N)N)NC(=O)[C@@H](N)CCCCN)CC2)C1=O)C(=O)N[C@@H]1CSc2ccccc2N(CC(=O)O)C1=O`: the NA entry in experiment [1] is “inactive”.
As to `C[C@H](NC(=O)[C@@H](N)CCCCN)C(=O)N1CCC2(CC1)C(=O)N(CC(=O)N[C@@H](CO)C(=O)N[C@@H]1CSc3ccccc3N(CC(=O)O)C1=O)CN2CCc1ccccc1`, the NA result in experiment [1] was “inactive”. Also, the NS entry in experiment [2] is “inactive”.
Regarding `NCc1ccc(C(=O)NC(CCCN=C(N)N)C(=O)N2CCC3(CC2)C(=O)N(CC(=O)NC(CO)C(=O)N[C@@H]2CSc4ccccc4N(CC(=O)O)C2=O)CN3CCc2ccccc2)cc1` (stereo partly specified), the NA result in experiment [1] is “inactive”. Further, the NS entry in experiment [2] was “inactive”.
With `NC(N)=NCCC[C@H](NC(=O)[C@@H](N)CCCN=C(N)N)C(=O)NCCCCCCCCCCC(=O)N[C@@H](CO)C(=O)N1Cc2ccccc2C[C@H]1C(=O)N1C2CCCCC2C[C@H]1C(=O)O` (stereo partly specified) (H-RR[Aun]S[Tic][Oic(3aξ,7aξ)]-OH), in the experiment listed under Rattus norvegicus, the Kb was 79.4 nM.
Regarding `C[C@H](N)C(=O)N[C@@H](CCCN=C(N)N)C(=O)N1CCC2(CC1)C(=O)N(CC(=O)N[C@@H](CO)C(=O)N[C@@H]1CSc3ccccc3N(CC(=O)O)C1=O)CN2CCc1ccccc1`, the NA entry in experiment [1] was “inactive”. Further, in experiment [2], the NS result is “inactive”.
Turning to `N=C(N)NCCCC(NC(=O)C1CCNCC1)C(=O)N1CCC2(CC1)C(=O)N(CC(=O)NC(CO)C(=O)N[C@@H]1CSc3ccccc3N(CC(=O)O)C1=O)CN2CCc1ccccc1` (stereo partly specified), in experiment [1], the NA result is “inactive”. In addition, the NS entry in experiment [2] was “inactive”.
Take `C[C@@H](O)[C@H](NC(=O)CN1CN(CCc2ccccc2)C2(CCN(C(=O)[C@H](CCCN=C(N)N)NC(=O)[C@@H](N)CCCCN)CC2)C1=O)C(=O)N[C@@H]1CSc2ccccc2N(CC(=O)O)C1=O`: the NA entry in experiment [1] is “inactive”.
On the same count and under the same terms, as for `NCCCC[C@H](N)C(=O)N[C@@H](CCCN=C(N)N)C(=O)N1CCC2(CC1)CN(CC(=O)N[C@@H]1CSc3ccccc3N(CC(=O)O)C1=O)C(=O)N2CCc1ccccc1`, the entry is “inactive”.

For the origin of these results see ChEMBL document CHEMBL1133747, “A rational approach to the design and synthesis of a new bradykinin B(1) receptor antagonist” (J Med Chem, 2000).
